Experiments:
[1] = target: T1, Metabotropic glutamate receptor 1 (Homo sapiens, UniProt Q13255); experiment: Positive allosteric modulatory activity at human mGlu1 receptor expressed in wild type T-Rex293 cells assessed as increase in glutamate-induced calcium mobilization pre-incubated for 2.5 mins before glutamate stimulation for 1 min relative to glutamate alone; format: functional, cell-based
Procedure, shortened: (§1)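 Tetracycline-inducible human mGlu1 WT T-REx-293 cells were induced overnight with 50 ng/mL tetracycline in dialyzed-FBS medium. Cells were loaded with 1.15 μM Fluo-4 AM in HBSS/20 mM HEPES/2.5 mM probenecid for 45 min at 37 °C. Compounds (half-log series in DMSO) were added for 2.5 min, then an EC20 of glutamate for 1 min. Calcium flux was read on Flexstation; ECmax glutamate served as reference. n=3 in triplicate.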
Target sequence in this assay (Q13255 19-1194 limits assumed): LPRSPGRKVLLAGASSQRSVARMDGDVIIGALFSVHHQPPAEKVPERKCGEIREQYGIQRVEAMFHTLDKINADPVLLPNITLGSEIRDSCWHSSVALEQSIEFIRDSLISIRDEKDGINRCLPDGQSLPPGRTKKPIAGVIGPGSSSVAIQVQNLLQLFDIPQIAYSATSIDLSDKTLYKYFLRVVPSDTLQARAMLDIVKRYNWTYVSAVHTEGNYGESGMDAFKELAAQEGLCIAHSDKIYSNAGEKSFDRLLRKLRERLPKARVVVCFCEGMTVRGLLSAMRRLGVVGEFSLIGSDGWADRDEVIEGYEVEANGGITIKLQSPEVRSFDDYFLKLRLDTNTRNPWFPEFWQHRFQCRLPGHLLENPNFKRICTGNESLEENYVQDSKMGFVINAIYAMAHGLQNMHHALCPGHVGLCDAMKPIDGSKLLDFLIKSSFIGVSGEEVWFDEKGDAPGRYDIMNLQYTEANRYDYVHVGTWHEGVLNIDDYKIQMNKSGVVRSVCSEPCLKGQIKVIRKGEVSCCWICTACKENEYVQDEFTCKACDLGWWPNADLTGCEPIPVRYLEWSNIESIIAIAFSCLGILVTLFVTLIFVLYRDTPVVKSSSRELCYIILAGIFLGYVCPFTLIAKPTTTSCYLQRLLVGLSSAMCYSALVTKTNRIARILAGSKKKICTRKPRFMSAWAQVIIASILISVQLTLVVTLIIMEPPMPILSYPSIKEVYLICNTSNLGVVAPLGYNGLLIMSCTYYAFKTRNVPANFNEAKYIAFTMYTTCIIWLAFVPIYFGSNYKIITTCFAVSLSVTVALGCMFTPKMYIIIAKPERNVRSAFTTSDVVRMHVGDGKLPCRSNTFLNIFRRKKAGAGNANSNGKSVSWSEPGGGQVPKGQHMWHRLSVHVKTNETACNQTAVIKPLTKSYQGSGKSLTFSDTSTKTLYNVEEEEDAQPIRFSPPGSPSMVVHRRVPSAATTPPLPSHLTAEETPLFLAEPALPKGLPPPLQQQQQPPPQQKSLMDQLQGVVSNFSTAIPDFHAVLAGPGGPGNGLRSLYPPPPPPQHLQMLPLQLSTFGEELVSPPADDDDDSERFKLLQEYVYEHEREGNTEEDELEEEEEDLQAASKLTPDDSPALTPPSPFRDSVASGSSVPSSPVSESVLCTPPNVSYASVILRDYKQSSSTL

[2] = target: T1, Metabotropic glutamate receptor 1; experiment: Positive allosteric modulatory activity at human mGlu1 receptor expressed in wild type T-Rex293 cells assessed as increase in glutamate-induced calcium mobilization pre-incubated for 2.5 mins before glutamate stimulation for 1 min; format: functional, cell-based; procedure, shortened: as §1
Target sequence in this assay (Q13255 whole entry): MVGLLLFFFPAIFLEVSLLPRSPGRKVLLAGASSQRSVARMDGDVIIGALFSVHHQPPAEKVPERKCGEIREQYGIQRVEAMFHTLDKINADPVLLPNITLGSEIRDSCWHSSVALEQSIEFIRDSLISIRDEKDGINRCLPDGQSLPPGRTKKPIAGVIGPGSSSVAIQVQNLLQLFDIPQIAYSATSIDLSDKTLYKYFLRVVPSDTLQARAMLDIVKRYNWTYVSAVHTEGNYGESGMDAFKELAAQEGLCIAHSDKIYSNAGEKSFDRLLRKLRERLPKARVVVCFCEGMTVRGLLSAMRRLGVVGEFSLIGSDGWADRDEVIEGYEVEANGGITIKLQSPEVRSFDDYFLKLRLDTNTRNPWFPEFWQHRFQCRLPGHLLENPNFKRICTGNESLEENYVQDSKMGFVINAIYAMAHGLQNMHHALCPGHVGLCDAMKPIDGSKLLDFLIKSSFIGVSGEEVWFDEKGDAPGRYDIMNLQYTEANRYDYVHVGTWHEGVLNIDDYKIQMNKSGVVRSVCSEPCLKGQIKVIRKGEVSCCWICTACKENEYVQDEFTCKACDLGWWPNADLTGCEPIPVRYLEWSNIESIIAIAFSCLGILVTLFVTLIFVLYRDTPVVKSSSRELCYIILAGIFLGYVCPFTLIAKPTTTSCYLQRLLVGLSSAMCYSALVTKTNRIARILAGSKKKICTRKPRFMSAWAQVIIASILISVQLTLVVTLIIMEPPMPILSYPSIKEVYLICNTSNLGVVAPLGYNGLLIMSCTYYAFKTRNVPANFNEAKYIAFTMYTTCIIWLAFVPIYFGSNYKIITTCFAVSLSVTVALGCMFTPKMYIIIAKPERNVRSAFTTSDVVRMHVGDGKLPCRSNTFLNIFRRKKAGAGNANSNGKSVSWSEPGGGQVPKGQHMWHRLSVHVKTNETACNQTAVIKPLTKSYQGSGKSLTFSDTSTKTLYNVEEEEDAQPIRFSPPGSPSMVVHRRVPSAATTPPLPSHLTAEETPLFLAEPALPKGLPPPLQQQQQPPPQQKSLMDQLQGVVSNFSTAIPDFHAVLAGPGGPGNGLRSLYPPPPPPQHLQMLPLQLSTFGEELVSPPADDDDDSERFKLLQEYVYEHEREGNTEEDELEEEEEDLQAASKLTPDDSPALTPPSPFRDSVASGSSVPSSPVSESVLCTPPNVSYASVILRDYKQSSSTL

T-Rex 293 = experiment: Selectivity ratio of EC50 for human mGlu4 receptor expressed in wild type T-Rex 293 cells to EC50 for human mGlu1 receptor expressed in wild type T-Rex 293 cells; format: cell-based; details: T-Rex293
[3] = Fraction unbound in rat plasma; format: ADME, cell-free
[4] = Fraction unbound in human plasma; format: ADME, cell-free
Liver microsome [5] = experiment: Stability in rat liver microsomes; format: ADME
Liver microsome [6] = experiment: Stability in human liver microsomes; format: ADME
[7] = target: Metabotropic glutamate receptor 4 (Homo sapiens, UniProt Q14833); experiment: Positive allosteric modulatory activity at human mGlu4 receptor expressed in wild type T-Rex293 cells assessed as increase in glutamate-induced calcium mobilization pre-incubated for 2.5 mins before glutamate stimulation for 1 min; format: functional, cell-based
Chain of Metabotropic glutamate receptor 4 (Q14833 whole entry): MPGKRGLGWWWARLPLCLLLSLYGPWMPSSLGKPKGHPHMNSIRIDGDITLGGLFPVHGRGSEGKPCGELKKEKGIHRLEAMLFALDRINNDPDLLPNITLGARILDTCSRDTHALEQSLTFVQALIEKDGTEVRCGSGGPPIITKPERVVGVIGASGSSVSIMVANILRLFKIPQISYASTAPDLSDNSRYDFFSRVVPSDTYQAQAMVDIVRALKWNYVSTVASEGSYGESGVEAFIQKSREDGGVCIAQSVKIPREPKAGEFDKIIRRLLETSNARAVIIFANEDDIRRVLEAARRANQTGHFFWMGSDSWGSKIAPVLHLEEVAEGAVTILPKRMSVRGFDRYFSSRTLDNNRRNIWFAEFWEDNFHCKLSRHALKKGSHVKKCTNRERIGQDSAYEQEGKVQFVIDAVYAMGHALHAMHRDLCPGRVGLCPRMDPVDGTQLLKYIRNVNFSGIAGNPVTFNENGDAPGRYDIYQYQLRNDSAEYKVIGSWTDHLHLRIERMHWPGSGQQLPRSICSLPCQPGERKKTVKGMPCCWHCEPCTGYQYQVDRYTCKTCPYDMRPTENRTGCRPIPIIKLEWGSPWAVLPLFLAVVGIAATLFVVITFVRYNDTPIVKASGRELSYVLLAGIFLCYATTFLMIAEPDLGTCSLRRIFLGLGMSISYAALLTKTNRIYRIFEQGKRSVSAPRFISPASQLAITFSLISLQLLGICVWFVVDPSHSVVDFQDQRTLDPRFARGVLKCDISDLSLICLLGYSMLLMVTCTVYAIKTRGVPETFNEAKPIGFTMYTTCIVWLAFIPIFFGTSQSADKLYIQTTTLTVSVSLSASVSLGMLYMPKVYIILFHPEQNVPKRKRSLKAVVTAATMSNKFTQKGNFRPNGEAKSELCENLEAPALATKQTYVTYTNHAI

Plasma [8] = experiment: Stability in rat plasma; format: ADME, cell-free
Plasma [9] = experiment: Stability in human plasma; format: ADME, cell-free

%max [1]	EC50 ([2]; read-out: EC50)	Structure (SMILES)	also measured
93%	1270 nM	O=C(Nc1ccc(N2Cc3c(Cl)cccc3C2=O)c(Cl)c1)c1ncccc1Cl	
70%	25.7 nM	Cc1ccc2c(c1)C(=O)N(c1ccc(NC(=O)c3occc3C)c(F)c1)C2=O	Ratio EC50 (T-Rex 293): > 450
89%	1070 nM	Cc1ccoc1C(=O)Nc1ccc(N2Cc3c(C)cccc3C2=O)c(Cl)c1	fraction unbound [3]: < 0.01; EC50 ([2]; read-out: pEC50 (converted)): 1100 nM; fraction unbound [4]: < 0.01
78%	9550 nM	Cc1ccoc1C(=O)Nc1ccc(N2Cc3cccnc3C2)c(Cl)c1	
51%	> 10000 nM	O=C(Nc1ccc(N2Cc3cccc(Cl)c3C2=O)c(Cl)c1)c1ncccc1Cl	
93%	2610 nM	Cc1ccoc1C(=O)Nc1ccc(N2CCOc3ncccc32)c(Cl)c1	
81%	6520 nM	Cc1ccoc1C(=O)Nc1ccc(N2Cc3cccc(Cl)c3C2=O)c(Cl)c1Cl	EC50 ([2]; read-out: pEC50 (converted)): 6610 nM
	> 10000 nM	COc1cccc2c1CN(c1ccc(NC(=O)c3occc3C)cc1Cl)C2=O	fraction unbound [3]: < 0.01; fraction unbound [4]: < 0.01
	> 10000 nM	Cc1ccoc1C(=O)Nc1ccc(N2Cc3ccccc3C2=O)cc1F	
58%	> 10000 nM	Cc1ccoc1C(=O)Nc1ccc(N2Cc3cc(Cl)ccc3C2=O)c(Cl)c1	fraction unbound [3]: < 0.01; fraction unbound [4]: < 0.01
95%	3500 nM	Cc1ccoc1C(=O)Nc1ccc(N2C(=O)Cc3ccccc3CC2=O)c(Cl)c1	EC50 ([2]; read-out: pEC50 (converted)): 3630 nM
107%	2090 nM	Cc1ccoc1C(=O)Nc1ccc(N2Cc3c(C#N)cccc3C2=O)c(Cl)c1	fraction unbound [3]: < 0.01; EC50 ([2]; read-out: pEC50 (converted)): 2140 nM; fraction unbound [4]: < 0.01
	> 10000 nM	Cc1ccoc1C(=O)Nc1ccc(N2C(=O)[C@@H]3CCCC[C@H]3C2=O)c(Cl)c1 (relative stereo)	
101%	353 nM	Cc1ccoc1C(=O)Nc1ccc(N2Cc3cccc(Cl)c3C2=O)cc1	
82%	878 nM	Cc1ccoc1C(=O)Nc1ccc(N2Cc3c(F)cccc3C2=O)c(Cl)c1	fraction unbound [3]: < 0.01; EC50 ([2]; read-out: pEC50 (converted)): 891 nM; fraction unbound [4]: < 0.01
	> 10000 nM	Cc1ccoc1C(=O)Nc1ccc(N2Cc3cccnc3C2=O)c(Cl)c1	fraction unbound [3]: < 0.01; fraction unbound [4]: < 0.01
99%	3620 nM	Cc1ccoc1C(=O)Nc1ccc(N2CCOc3ccccc32)c(Cl)c1	
76%	6930 nM	Cc1ccoc1C(=O)Nc1ccc(N2C(=O)c3ccccc3C2(C)C)c(Cl)c1	fraction unbound [3]: < 0.01; EC50 ([2]; read-out: pEC50 (converted)): 7080 nM; fraction unbound [4]: < 0.01
107%	2470 nM	Cc1ccoc1C(=O)Nc1ccc(N2CCc3ccccc3C2)c(Cl)c1	EC50 ([2]; read-out: pEC50 (converted)): 1320 nM
69%	4690 nM	Cc1scnc1C(=O)Nc1ccc(N2Cc3cccc(Cl)c3C2=O)c(Cl)c1	EC50 ([2]; read-out: pEC50 (converted)): 4790 nM
99%	391 nM	Cc1ccoc1C(=O)Nc1ccc(N2Cc3c(Br)cccc3C2=O)c(Cl)c1	fraction unbound [3]: < 0.01; fraction unbound [4]: < 0.01
94%	1560 nM	Cc1ccoc1C(=O)Nc1ccc(N2Cc3ccccc3C2=O)cc1	
97%	1360 nM	Cc1cccnc1C(=O)Nc1ccc(N2Cc3c(Cl)cccc3C2=O)c(Cl)c1	EC50 ([2]; read-out: pEC50 (converted)): 1450 nM
94%	781 nM	Cc1ccoc1C(=O)Nc1ccc(N2CCc3ccccc3C2=O)c(Cl)c1	

Continued, compound first:

Structure (SMILES)	%max [1]	EC50 ([2]; read-out: EC50)	also measured
Cc1ccoc1C(=O)Nc1ccc(N2Cc3c(Cl)cccc3C2=O)cc1F	86%	1260 nM	
Cc1ccoc1C(=O)Nc1ccc(N2Cc3nccnc3C2=O)c(Cl)c1		> 10000 nM	fraction unbound [3]: < 0.01; fraction unbound [4]: < 0.01
Cc1ccoc1C(=O)Nc1ccc(N2Cc3ccccc3C2=O)c(Cl)c1	91%	3720 nM	Stability (Liver microsome [5]): Stable; Stability (Liver microsome [6]): Stable
Cc1ccoc1C(=O)Nc1ccc(N2C(=O)[C@H]3CCCC[C@H]3C2=O)c(Cl)c1		> 10000 nM	
O=C(Nc1ccc(N2C(=O)c3cccc(Cl)c3C2=O)c(Cl)c1)c1ncccc1Cl			EC50 [7]: > 10 µM
Cc1cccnc1C(=O)Nc1ccc(N2Cc3cccc(Cl)c3C2=O)c(Cl)c1	78%	> 10000 nM	
Cc1ccoc1C(=O)Nc1ccc(NC(=O)c2ccccc2)c(Cl)c1		> 10000 nM	
Cc1ccoc1C(=O)Nc1ccc(N2Cc3c(cccc3C(F)(F)F)C2=O)c(Cl)c1	105%	1130 nM	fraction unbound [3]: < 0.01; fraction unbound [4]: < 0.01
Cc1ccoc1C(=O)Nc1ccc(N2Cc3cccc(Cl)c3C2=O)c(Cl)c1	108%	484 nM	fraction unbound [3]: < 0.01; fraction unbound [4]: < 0.01
Cc1ccoc1C(=O)Nc1ccc(NC(=O)c2ccccc2C(=O)O)c(Cl)c1	108%	930 nM	
Cc1ccoc1C(=O)Nc1ccc(N2C(=O)Cc3ccccc32)c(Cl)c1		> 10000 nM	
Cc1ccoc1C(=O)Nc1ccc(N2Cc3ccccc3C2)c(Cl)c1	95%	1760 nM	
Cc1ccoc1C(=O)Nc1ccc(N2Cc3cccc(Cl)c3C2=O)cc1F		> 10000 nM	
Cc1ccoc1C(=O)Nc1ccc(N2Cc3c(Cl)cccc3C2=O)c(Cl)c1Cl		> 10000 nM	
O=C(Nc1ccc(N2Cc3ccccc3C2=O)c(Cl)c1)c1ncccc1Cl		> 10000 nM	
Cc1scnc1C(=O)Nc1ccc(N2Cc3c(Cl)cccc3C2=O)c(Cl)c1	66%	954 nM	
Cc1ccoc1C(=O)Nc1ccc(N2C(=O)CCc3ccccc32)c(Cl)c1	107%	1290 nM	EC50 ([2]; read-out: pEC50 (converted)): 1320 nM; Stability (Plasma [8]): Stable; Stability (Plasma [9]): Stable
Cc1scnc1C(=O)Nc1ccc(N2Cc3ccccc3C2=O)c(Cl)c1	33%	> 10000 nM	
Cc1cccnc1C(=O)Nc1ccc(N2Cc3ccccc3C2=O)c(Cl)c1		> 10000 nM	
Cc1ccoc1C(=O)Nc1ccc(N2Cc3ncccc3C2=O)c(Cl)c1		> 10000 nM	fraction unbound [3]: < 0.01; fraction unbound [4]: < 0.01
Cc1ccoc1C(=O)Nc1ccc(N2Cc3ccccc3C2=O)c(Cl)c1Cl		> 10000 nM	
Cc1ccoc1C(=O)Nc1ccc(N2C(=O)c3cccc(F)c3C2=O)c(Cl)c1			Ratio EC50 (T-Rex 293): 35
Cc1ccoc1C(=O)Nc1ccc(N2Cc3c(Cl)cccc3C2=O)cc1	99%	245 nM	
Cc1ccoc1C(=O)Nc1ccc(N2C(=O)c3ccccc3C2=O)cc1F			Ratio EC50 (T-Rex 293): > 793
Cc1ccoc1C(=O)Nc1ccc(N2CCc3ccccc32)c(Cl)c1	82%	5710 nM	
